Test results as given in ChEMBL document CHEMBL3286353, “Optimization of small-molecule inhibitors of influenza virus polymerase: from thiophene-3-carboxamide to polyamido scaffolds” (J Med Chem, 2014).
pEC50, pIC50: −log10 of the molar value. ≈ marks a conversion by molar mass, not a printed value. Calls of active or inactive are those of the source. The calls are words filed in the database; no cut-off is given here.

Key:
[1] = Cytotoxicity against MDCK cells after 48 hrs by MTT assay; type: cell-based, Canis lupus familiaris; conditions: dog
Method in brief: (§1)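 MTT assay. HEK 293T or MDCK cells (2×10^4 per well) were cultured at 37 °C in DMEM with serially diluted compounds (250 to 1.9 μM), for 24 h (293T) or 48 h (MDCK). MTT (5 mg/ml stock) was then added for 4 h, cells were lysed and incubated 3 h more, and absorbance was read at 620 nm. CC50 is the concentration cutting viability 50%, mean ± SD of ≥3 independent experiments in duplicate.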

[2] = Inhibition of Influenza A virus GST-tagged PB1 (1 to 25) expressed in Escherichia coli binding to Influenza A virus 6His-tagged PA (239 to 716) expressed in Escherichia coli BL21(DE3) by ELISA
Method in brief: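 Plates coated with 400 ng purified E. coli-expressed 6His-PA(239-716) for 3 h at 37 °C, then blocked with 2% BSA/PBS for 1 h at 37 °C. GST-PB1(1-25) (200 ng; GST alone as control) was added with compound at 10, 50, 100 or 200 μM and incubated overnight at room temperature. Detection used HRP anti-GST mAb (1:3000) and TMB at 450 nm, with DMSO set as 100%. IC50 is mean ± SD, ≥3 experiments in duplicate.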

[3] = tested on: Influenza A virus; assay: Inhibition of Influenza A virus A/PR/8/34 infected in MDCK cells after 48 hrs by plaque reduction assay; type: functional, organism-based; conditions: A/PR/8/34, MDCK
Method in brief: (§2)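 Confluent MDCK monolayers in 12-well plates were infected with about 40 PFU/well in DMEM with 1 µg/ml TPCK-trypsin and 0.14% BSA, with compound or DMSO, for 1 h at 37 °C. Overlay was serum-free medium with trypsin, BSA, 1.2% Avicel and compound. After 48 h, cells were fixed with 4% formaldehyde, stained with 0.1% toluidine blue and plaques counted, with DMSO set as 100%. EC50 is mean ± SD, ≥3 experiments in duplicate.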

[4] = Inhibition of Influenza A virus RdRP infected in human HEK293T cells after 24 hrs by dual luciferase reporter gene assay; type: cell-based; conditions: HEK-293T
Method in brief: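 HEK 293T cells (10^5 per well) were transfected 24 h after seeding with PB1, PB2, PA and NP plasmids (100 ng each), a pol I firefly luciferase reporter (50 ng) and pRL-SV40 Renilla (50 ng), with compound or DMSO. Medium was replaced with compound-containing DMEM at 4 h. Dual luciferase was read at 24 h post-transfection, with DMSO set as 100%. EC50 is mean ± SD, ≥3 experiments in duplicate.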

[5] = Cytotoxicity against human HEK293T cells after 24 hrs by MTT assay; type: cell-based, HEK-293T; method in brief: as §1
[6] = Permeability of the compound by PAMPA; type: physicochemical
[7] = Solubility of the compound in D2O at 25 degC after 24 hrs by NMR analysis; type: physicochemical
[8] = tested on: Influenza B virus; assay: Inhibition of Influenza B virus (B/Lee/40) infected in MDCK cells after 48 hrs by plaque reduction assay; type: functional, organism-based; conditions: B/Lee/1940, MDCK; method in brief: as §2
[9] = tested on: Human betaherpesvirus 5; assay: Inhibition of HCMV UL54 expressed in baculovirus interaction with UL44 expressed in baculovirus after 1 hr by ELISA
Method in brief: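 Plates coated with […] purified baculovirus-expressed HCMV UL54, then blocked with 2% BSA/PBS for 1 h. Purified UL44 ([…]) carrying a C-terminal EEF tag was added with compound or DMSO (1% final) for 1 h at 37 °C. Detection used MAb YL1/2 (1 h, 37 °C), then HRP anti-rat antibody and TMB, read at 450 nm. Compounds were tested up to 200 μM.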

[10] = Inhibition of Influenza A virus (A/Solomon Islands/3/2006(H1N1)) infected in MDCK cells after 48 hrs by plaque reduction assay; type: functional, cell-based; method in brief: as §2
[11] = tested on: Influenza A virus; assay: Inhibition of Influenza A virus A/Padova/30/11(H1N1) infected in MDCK cells after 48 hrs by plaque reduction assay; type: functional, organism-based; method in brief: as §2
[12] = Inhibition of Influenza A virus (A/Parma/24/2009(H1N1)) infected in MDCK cells after 48 hrs by plaque reduction assay; type: functional, cell-based; method in brief: as §2
[13] = tested on: Influenza A virus; assay: Inhibition of Influenza A virus A/[…]/67/05(H3N2) infected in MDCK cells after 48 hrs by plaque reduction assay; type: functional, organism-based; method in brief: as §2
[14] = tested on: Influenza B virus; assay: Inhibition of Influenza B virus (B/Malaysia/2506/2004) infected in MDCK cells after 48 hrs by plaque reduction assay; type: functional, cell-based; conditions: B/Malaysia/2506/2004, MDCK; method in brief: as §2
[15] = tested on: Liver microsome; assay: Metabolic stability in human liver microsomes after 30 mins by HPLC-MS/MS analysis; type: ADME; conditions: 0.5 h
[16] = Metabolic stability in human liver microsomes assessed as compound remaining after 30 mins by HPLC-MS/MS analysis; type: ADME; conditions: read-out: Stability

Structure (SMILES)	CC50 at 48 h [1]	pIC50 [2]	pEC50 [3]	pEC50 [4]	CC50 at 24 h [5]	permeability [6]	solubility at 24 h [7]	pEC50 [8]	inhibition activity call (active/not active) [9]	pEC50 [10]	pEC50 [11]	pEC50 [12]	pEC50 [13]	pEC50 [14]	Stability [15]	remaining at 0.5 h [16]	inhibition [9]	pIC50 [4]
NC(=O)c1c(NC(=O)c2cnn3c(C(F)(F)F)cc(-c4ccccc4)nc23)sc2c1CCCC2	> 250 µM	3.92	< 4.00	4.15	> 250 µM	–	–	–	–	–	–	–	–	–	–	–	–	–
COc1ccc(-c2cc(C(F)(F)F)n3ncc(C(=O)Nc4sc5c(c4C(N)=O)CCCC5)c3n2)cc1	51.3 µM	3.87	–	–	40.4 µM	–	–	–	–	–	–	–	–	–	–	–	–	–
O=C(Nc1ccc2c(c1)CCC2)c1cnn2c(C(F)(F)F)cc(-c3cccs3)nc12	18.3 µM	4.45	–	–	12.4 µM	–	–	–	–	–	–	–	–	–	–	–	–	–
Cc1ccc(C)c(NS(=O)(=O)c2cc(C(=O)Nc3ccccc3C(=O)Nc3ccccc3)ccc2C)c1	70.3 µM	4.04	4.61	< 4.00	> 250 µM	–	–	–	–	–	–	–	–	–	–	–	–	–
NC(=O)c1ncn([C@@H]2O[C@H](CO)[C@@H](O)[C@H]2O)n1 [RIBAVIRIN]	> 250 µM	–	4.81	4.60	> 250 µM	–	–	–	–	–	–	–	–	–	–	–	–	–
CCC(C)NC(=O)c1ccccc1NC(=O)c1ccc(C)c(S(=O)(=O)Nc2cccc(NC(=O)c3ccccc3)c2)c1 (stereo unspecified)	> 250 µM	< 3.70	< 4.00	< 4.00	> 250 µM	–	–	–	–	–	–	–	–	–	–	–	–	–
NC(=O)c1c(NC(=O)c2nc3nc(-c4ccccc4)cc(C(F)(F)F)n3n2)sc2c1CCCC2	> 250 µM	5.12	4.63	5.04	> 250 µM	permeable	2.4 µg/mL (≈ 4.93 µM)	4.47	inactive	4.63	4.69	4.64	4.70	4.59	Stable	–	–	–
CCC(C)NC(=O)c1ccccc1NC(=O)c1cccc(S(=O)(=O)Nc2cc(C)ccc2C)c1 (stereo unspecified)	> 250 µM	4.08	4.45	4.59	> 250 µM	–	–	4.81	inactive	4.78	4.78	4.66	4.97	4.70	–	–	–	–
CCC(C)NC(=O)c1ccccc1NC(=O)c1cccc(S(=O)(=O)Nc2ccccc2)c1 (stereo unspecified)	> 250 µM	5.04	4.52	4.76	> 250 µM	permeable	1 µg/mL (≈ 2.21 µM)	4.59	inactive	4.65	4.42	4.37	4.63	4.58	–	50%	–	–
COC(=O)C1=C(N)N(c2cccc(Cl)c2C)C2=C(C(=O)CCC2)C1c1ccc2c(c1)OCO2 (stereo unspecified)	–	4.52	–	4.73	–	–	–	–	–	–	–	–	–	–	–	–	–	–
NC(=O)c1c(NC(=O)c2cnn3c(C(F)F)cc(-c4ccccc4)nc23)sc2c1CCCC2	> 250 µM	4.04	4.18	4.03	> 250 µM	–	–	–	–	–	–	–	–	–	–	–	–	–
NC(=O)c1c(NC(=O)c2cnn3c(C(F)F)cc(-c4ccccc4)nc23)sc2c1CCC2	> 250 µM	–	4.12	4.53	> 250 µM	–	–	< 4.00	–	< 4.00	< 4.00	4.02	< 4.00	< 4.00	–	37%	inactive	4.50
O=C(Nc1cnn(C23CC4CC(CC(C4)C2)C3)c1)c1cnn2c1NC(c1ccccc1)CC2C(F)(F)F (stereo unspecified)	20.2 µM	< 3.70	–	–	30.1 µM	–	–	–	–	–	–	–	–	–	–	–	–	–
O=C(Nc1ccccc1Cl)c1ccc2c(c1)C1C3CCC(C3)C1C(c1ccccc1)N2 (stereo unspecified)	> 250 µM	< 3.70	< 4.00	< 4.00	> 250 µM	–	–	–	–	–	–	–	–	–	–	–	–	–
NC(=O)c1c(NC(=O)c2cnn3c(C(F)(F)F)cc(-c4ccccc4)nc23)sc2c1CCC2	> 250 µM	4.35	4.24	4.56	> 250 µM	–	–	–	–	–	–	–	–	–	–	–	–	–
Cc1ccc(-c2cc(C(F)(F)F)n3ncc(C(=O)Nc4sc5c(c4C(N)=O)CCCC5)c3n2)cc1	> 250 µM	4.37	4.00	4.20	> 250 µM	–	–	–	–	–	–	–	–	–	–	–	–	–
Cn1c(=O)cc2c3c(c(N4CCCCC4)ccc31)C(=O)c1ccccc1-2	–	–	–	–	–	–	–	–	Active	–	–	–	–	–	–	–	–	–
CCC(C)NC(=O)c1ccccc1NC(=O)c1ccc(C)c(S(=O)(=O)Nc2cc(C)ccc2C)c1 (stereo unspecified)	> 250 µM	4.52	4.73	4.34	> 250 µM	–	–	4.66	inactive	4.76	4.65	4.60	4.80	4.53	–	–	–	–
CCC(C)NC(=O)c1ccccc1NC(=O)c1cccc(S(=O)(=O)Nc2ccc(O)cc2)c1 (stereo unspecified)	> 250 µM	< 3.70	< 4.00	4.08	> 250 µM	–	–	–	–	–	–	–	–	–	–	–	–	–
NC(=O)c1c(NC(=O)c2cccnc2)sc2c1CCCC2	45.2 µM	< 3.70	–	–	> 250 µM	–	–	–	–	–	–	–	–	–	–	–	–	–
